In ChEMBL document CHEMBL4052710 (Bioorg Med Chem Lett, 2017):
pIC50: −log10 of the molar value. Calls of active or inactive are those of the source. The rule behind the calls is not given here.

Columns and labels:
T47D [1] = assay: Induction of apoptosis in human T47D cells assessed as viable cells level at 5 uM incubated for 48 hrs by annexin V-FITC and propidium iodide staining based flow cytometry (reference value: 96%); assay type: functional
NCI-H460 [2] = assay: Growth inhibition of human H460 cells incubated for 72 hrs by CCK8 assay; assay type: functional, cell-based; settings: NCI-H460, 72 h
A549 [3] = assay: Growth inhibition of human A549 cells incubated for 72 hrs at 1 uM by CCK8 assay; assay type: functional; settings: A549, 72 h, read-out: GI
In short: (§1)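 CCK8 viability assay on a panel of human cancer cell lines, with an initial screen at fixed concentrations of 1 µM and 10 µM.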

T47D [4] = assay: Induction of apoptosis in human T47D cells incubated for 48 hrs by annexin V-FITC and propidium iodide staining based flow cytometry; assay type: functional, cell-based
[5] = target: CDK2/Cyclin A2 (Homo sapiens) (UniProt P24941+P20248); assay: Inhibition of human CDK2/CyclinA at 1 uM by enzymatic radiometric assay; assay type: protein-complex assay
In short: (§2)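 Kinase panel run through the Eurofins KinaseProfiler, with compound at a fixed 1 µM. Values are means of two independent experiments.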

[6] = target: CDK7/Cyclin H/MNAT1 (Homo sapiens) (UniProt P51946+P50613+P51948); assay: Inhibition of human CDK7/CyclinH/MAT1 at 1 uM by enzymatic radiometric assay; assay type: protein-complex assay
T47D [7] = assay: Induction of cell cycle arrest in human T47D cells assessed as reduction in S phase accumulation at 0.1 to 1 uM incubated for 24 hrs by flow cytometry; assay type: functional, cell-based
In short: (§3)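 Cells were treated for 24 h with compound at 0.1, 0.5 and 1 µM, with LEE011 or vehicle (DMSO) alongside. Cell-cycle phase distribution was then determined by flow cytometry.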

NCI-H460 [8] = assay: Growth inhibition of human H460 cells incubated for 72 hrs at 10 uM by CCK8 assay; assay type: functional; settings: NCI-H460, 72 h, read-out: GI; in short: as §1
T47D [9] = assay: Induction of apoptosis in human T47D cells assessed as necrotic cells level at 1 uM incubated for 48 hrs by annexin V-FITC and propidium iodide staining based flow cytometry (reference value: 2.79%); assay type: functional
T47D [10] = assay: Induction of apoptosis in human T47D cells assessed as late apoptotic cells level at 1 uM incubated for 48 hrs by annexin V-FITC and propidium iodide staining based flow cytometry (reference value: 0.48%); assay type: functional
[11] = target: Cyclin-dependent kinase 2/cyclin E1 (Homo sapiens) (UniProt P24864+P24941); assay: Inhibition of human CDK2/CyclinE at 1 uM by enzymatic radiometric assay; assay type: protein-complex assay; in short: as §2
NCI-H460 [12] = assay: Growth inhibition of human H460 cells incubated for 72 hrs at 1 uM by CCK8 assay; assay type: functional; settings: NCI-H460, 72 h, read-out: GI; in short: as §1
T47D [13] = assay: Induction of apoptosis in human T47D cells assessed as early apoptotic cells level at 0.5 uM incubated for 48 hrs by annexin V-FITC and propidium iodide staining based flow cytometry (reference value: 0.75%); assay type: functional
A549 [14] = assay: Growth inhibition of human A549 cells incubated for 72 hrs at 10 uM by CCK8 assay; assay type: functional; settings: A549, 72 h, read-out: GI; in short: as §1
T47D [15] = assay: Induction of apoptosis in human T47D cells assessed as necrotic cells level at 0.25 uM incubated for 48 hrs by annexin V-FITC and propidium iodide staining based flow cytometry (reference value: 2.79%); assay type: functional
T47D [16] = assay: Induction of apoptosis in human T47D cells assessed as viable cells level at 0.5 uM incubated for 48 hrs by annexin V-FITC and propidium iodide staining based flow cytometry (reference value: 96%); assay type: functional
HeLa = assay: Growth inhibition of human HeLa cells incubated for 72 hrs at 10 uM by CCK8 assay; assay type: functional; settings: read-out: GI; in short: as §1
NCI-H1299 [17] = assay: Growth inhibition of human H1299 cells incubated for 72 hrs by CCK8 assay; assay type: functional, cell-based; settings: NCI-H1299, 72 h
T47D [18] = assay: Inhibition of cell migration of human T47D cells at 0.5 to 5 uM incubated for 16 hrs by transwell cell migration assay; assay type: functional, cell-based
In short: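 T47D cells were assayed by transwell migration. After 16 h incubation, migrated cells were counted by microscope in five random fields per chamber.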

T47D [19] = assay: Induction of apoptosis in human T47D cells assessed as early apoptotic cells level at 0.25 uM incubated for 48 hrs by annexin V-FITC and propidium iodide staining based flow cytometry (reference value: 0.75%); assay type: functional
SiHa [20] = assay: Growth inhibition of human SiHa cells incubated for 72 hrs at 10 uM by CCK8 assay; assay type: functional; settings: read-out: GI; in short: as §1
[21] = target: Vascular endothelial growth factor receptor 2 (Homo sapiens, UniProt P35968); assay: Inhibition of human VEGFR2 by enzymatic radiometric assay
In short: (§4)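 IC50 was determined through a commercial kinase profiling service. Values are the mean of two independent experiments.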

T47D [22] = assay: Induction of apoptosis in human T47D cells assessed as early apoptotic cells level at 5 uM incubated for 48 hrs by annexin V-FITC and propidium iodide staining based flow cytometry (reference value: 0.75%); assay type: functional
T47D [23] = assay: Growth inhibition of human T47D cells incubated for 72 hrs at 10 uM by CCK8 assay; assay type: functional; settings: read-out: GI; in short: as §1
[24] = target: Cyclin-dependent kinase 1/cyclin B1 (Homo sapiens) (UniProt P06493+P14635); assay: Inhibition of human CDK1/CyclinB at 1 uM by enzymatic radiometric assay; assay type: protein-complex assay; in short: as §2
[25] = target: CDK18/Cyclin Y (Homo sapiens) (UniProt Q07002+Q8ND76); assay: Inhibition of human CDK18/CyclinY at 1 uM by enzymatic radiometric assay; assay type: protein-complex assay; in short: as §2
[26] = target: CDK3/Cyclin E (Homo sapiens) (UniProt P24864+Q00526); assay: Inhibition of human CDK3/CyclinE at 1 uM by enzymatic radiometric assay; assay type: protein-complex assay; in short: as §2
[27] = target: T1, Cyclin-dependent kinase 5/CDK5 activator 1 (Homo sapiens) (UniProt Q00535+Q15078); assay: Inhibition of human CDK5/p35 at 1 uM by enzymatic radiometric assay; assay type: protein-complex assay
NCI-H1299 [28] = assay: Growth inhibition of human H1299 cells incubated for 72 hrs at 1 uM by CCK8 assay; assay type: functional; settings: NCI-H1299, 72 h, read-out: GI; in short: as §1
[29] = target: CDK4/Cyclin D3 (Homo sapiens) (UniProt P11802+P30281); assay: Inhibition of human CDK4/CyclinD3 at 1 uM by enzymatic radiometric assay; assay type: protein-complex assay; in short: as §2
T47D [30] = assay: Induction of cell cycle arrest in human T47D cells assessed as increase in G0/G1 phase accumulation at 0.1 to 1 uM incubated for 24 hrs by flow cytometry; assay type: functional, cell-based; in short: as §3
OVCAR-5 = assay: Growth inhibition of human OVCAR5 cells incubated for 72 hrs at 1 uM by CCK8 assay; assay type: functional; settings: OVCAR-5, 72 h, read-out: GI; in short: as §1
T47D [31] = assay: Induction of apoptosis in human T47D cells assessed as early apoptotic cells level at 1 uM incubated for 48 hrs by annexin V-FITC and propidium iodide staining based flow cytometry (reference value: 0.75%); assay type: functional
[32] = target: CDK9/cyclin T1 (Homo sapiens) (UniProt O60563+P50750); assay: Inhibition of human CDK9/CyclinT1 at 1 uM by enzymatic radiometric assay; assay type: protein-complex assay
CDK9/cyclin T1 = CDK9/cyclin T1 (Homo sapiens, UniProt P50750); assay: Inhibition of human CDK9/CyclinT1 by enzymatic radiometric assay; assay type: protein-complex assay; in short: as §4
SiHa [33] = assay: Growth inhibition of human SiHa cells incubated for 72 hrs at 1 uM by CCK8 assay; assay type: functional; settings: read-out: GI; in short: as §1
[34] = target: T1, Cyclin-dependent kinase 5/CDK5 activator 1 (Homo sapiens); assay: Inhibition of human CDK5/p25 at 1 uM by enzymatic radiometric assay; assay type: protein-complex assay

T1 sequence (Q00535 whole entry): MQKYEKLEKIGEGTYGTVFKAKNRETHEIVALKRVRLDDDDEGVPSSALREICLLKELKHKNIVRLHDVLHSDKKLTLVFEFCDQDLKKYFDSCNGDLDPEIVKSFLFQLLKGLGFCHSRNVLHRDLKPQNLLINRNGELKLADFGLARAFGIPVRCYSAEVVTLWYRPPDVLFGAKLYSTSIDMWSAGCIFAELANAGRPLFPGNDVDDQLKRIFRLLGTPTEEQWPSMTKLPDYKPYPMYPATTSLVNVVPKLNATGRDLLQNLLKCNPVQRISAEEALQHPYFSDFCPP
T1 sequence (Q15078 99-307 partner limits assumed): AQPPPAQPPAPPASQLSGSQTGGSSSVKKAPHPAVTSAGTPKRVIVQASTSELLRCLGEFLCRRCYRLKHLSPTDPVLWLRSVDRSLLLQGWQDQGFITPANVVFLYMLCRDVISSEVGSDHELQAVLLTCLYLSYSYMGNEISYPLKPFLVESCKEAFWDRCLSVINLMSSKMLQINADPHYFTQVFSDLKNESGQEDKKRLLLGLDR
Sequence of CDK3/Cyclin E (Homo sapiens) (P24864 whole entry, looked up): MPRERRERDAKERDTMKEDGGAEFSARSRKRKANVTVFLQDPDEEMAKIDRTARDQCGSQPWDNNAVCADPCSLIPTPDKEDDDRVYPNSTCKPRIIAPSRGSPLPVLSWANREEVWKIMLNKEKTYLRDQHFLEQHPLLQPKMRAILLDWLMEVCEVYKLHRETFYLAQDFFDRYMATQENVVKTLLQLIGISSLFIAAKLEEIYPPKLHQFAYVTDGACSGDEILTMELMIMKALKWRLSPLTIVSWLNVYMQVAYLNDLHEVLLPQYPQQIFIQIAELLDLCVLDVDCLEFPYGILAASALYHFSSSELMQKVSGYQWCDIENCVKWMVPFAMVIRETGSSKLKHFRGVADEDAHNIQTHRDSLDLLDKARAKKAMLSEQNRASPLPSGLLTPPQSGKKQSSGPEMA
Sequence of CDK3/Cyclin E (Homo sapiens) (Q00526 whole entry, looked up): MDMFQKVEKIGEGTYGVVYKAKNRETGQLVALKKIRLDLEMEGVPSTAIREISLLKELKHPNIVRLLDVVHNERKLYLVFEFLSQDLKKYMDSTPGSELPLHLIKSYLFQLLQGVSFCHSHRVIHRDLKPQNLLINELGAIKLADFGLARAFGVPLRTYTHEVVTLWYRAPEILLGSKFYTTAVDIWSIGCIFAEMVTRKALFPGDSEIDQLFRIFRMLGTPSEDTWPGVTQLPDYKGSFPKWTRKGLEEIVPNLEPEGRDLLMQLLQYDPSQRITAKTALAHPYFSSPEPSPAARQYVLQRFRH
Sequence of Cyclin-dependent kinase 1/cyclin B1 (Homo sapiens) (P06493 whole entry, looked up): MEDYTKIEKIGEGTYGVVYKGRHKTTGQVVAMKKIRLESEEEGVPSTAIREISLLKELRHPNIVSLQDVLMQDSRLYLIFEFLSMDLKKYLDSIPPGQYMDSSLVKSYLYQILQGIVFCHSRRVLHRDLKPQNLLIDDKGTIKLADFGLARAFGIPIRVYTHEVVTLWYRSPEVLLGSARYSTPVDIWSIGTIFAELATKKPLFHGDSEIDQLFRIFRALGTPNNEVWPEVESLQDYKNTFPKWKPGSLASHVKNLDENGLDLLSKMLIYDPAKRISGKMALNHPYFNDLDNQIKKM
Sequence of Cyclin-dependent kinase 1/cyclin B1 (Homo sapiens) (P14635 whole entry, looked up): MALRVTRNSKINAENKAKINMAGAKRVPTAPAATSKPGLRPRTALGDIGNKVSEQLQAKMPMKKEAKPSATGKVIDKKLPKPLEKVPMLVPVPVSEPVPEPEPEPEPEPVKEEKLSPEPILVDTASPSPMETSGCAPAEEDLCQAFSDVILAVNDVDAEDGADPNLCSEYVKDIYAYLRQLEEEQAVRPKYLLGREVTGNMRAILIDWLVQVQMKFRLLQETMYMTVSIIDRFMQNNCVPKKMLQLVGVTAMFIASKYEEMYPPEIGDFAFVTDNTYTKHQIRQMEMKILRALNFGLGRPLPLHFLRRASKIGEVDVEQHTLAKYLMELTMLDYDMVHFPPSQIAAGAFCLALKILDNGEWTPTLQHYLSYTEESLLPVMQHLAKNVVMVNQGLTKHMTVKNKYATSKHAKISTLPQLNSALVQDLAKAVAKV
Sequence of CDK9/cyclin T1 (O60563 whole entry): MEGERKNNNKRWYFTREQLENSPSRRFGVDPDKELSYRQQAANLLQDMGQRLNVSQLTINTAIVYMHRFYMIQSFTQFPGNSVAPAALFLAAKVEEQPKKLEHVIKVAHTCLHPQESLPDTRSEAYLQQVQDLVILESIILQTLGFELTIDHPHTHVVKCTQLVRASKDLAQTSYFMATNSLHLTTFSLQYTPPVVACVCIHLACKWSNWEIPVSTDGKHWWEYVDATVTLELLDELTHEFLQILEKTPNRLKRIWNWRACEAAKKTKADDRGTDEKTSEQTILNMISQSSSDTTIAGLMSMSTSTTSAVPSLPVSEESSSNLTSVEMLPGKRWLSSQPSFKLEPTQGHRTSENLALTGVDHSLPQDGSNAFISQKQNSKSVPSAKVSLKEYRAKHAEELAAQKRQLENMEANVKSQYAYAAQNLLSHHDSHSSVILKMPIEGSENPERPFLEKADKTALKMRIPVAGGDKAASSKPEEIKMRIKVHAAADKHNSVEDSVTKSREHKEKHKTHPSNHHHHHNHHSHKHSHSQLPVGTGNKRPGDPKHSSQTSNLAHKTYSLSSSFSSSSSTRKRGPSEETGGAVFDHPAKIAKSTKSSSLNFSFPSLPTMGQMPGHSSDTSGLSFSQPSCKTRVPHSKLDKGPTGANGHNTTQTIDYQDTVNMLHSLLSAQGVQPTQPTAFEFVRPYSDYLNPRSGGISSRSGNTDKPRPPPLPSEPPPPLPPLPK
Sequence of CDK9/cyclin T1 (P50750 whole entry): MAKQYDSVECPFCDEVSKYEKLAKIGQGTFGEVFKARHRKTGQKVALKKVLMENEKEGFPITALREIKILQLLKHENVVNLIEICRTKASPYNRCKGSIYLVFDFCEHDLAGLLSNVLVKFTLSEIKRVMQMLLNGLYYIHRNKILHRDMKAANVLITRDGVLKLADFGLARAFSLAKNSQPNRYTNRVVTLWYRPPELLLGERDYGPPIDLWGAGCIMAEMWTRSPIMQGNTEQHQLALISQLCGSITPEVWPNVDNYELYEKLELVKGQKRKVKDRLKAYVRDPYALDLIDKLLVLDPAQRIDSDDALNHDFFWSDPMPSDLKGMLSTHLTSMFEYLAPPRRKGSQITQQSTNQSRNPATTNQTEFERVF
Sequence of Vascular endothelial growth factor receptor 2 (P35968 whole entry): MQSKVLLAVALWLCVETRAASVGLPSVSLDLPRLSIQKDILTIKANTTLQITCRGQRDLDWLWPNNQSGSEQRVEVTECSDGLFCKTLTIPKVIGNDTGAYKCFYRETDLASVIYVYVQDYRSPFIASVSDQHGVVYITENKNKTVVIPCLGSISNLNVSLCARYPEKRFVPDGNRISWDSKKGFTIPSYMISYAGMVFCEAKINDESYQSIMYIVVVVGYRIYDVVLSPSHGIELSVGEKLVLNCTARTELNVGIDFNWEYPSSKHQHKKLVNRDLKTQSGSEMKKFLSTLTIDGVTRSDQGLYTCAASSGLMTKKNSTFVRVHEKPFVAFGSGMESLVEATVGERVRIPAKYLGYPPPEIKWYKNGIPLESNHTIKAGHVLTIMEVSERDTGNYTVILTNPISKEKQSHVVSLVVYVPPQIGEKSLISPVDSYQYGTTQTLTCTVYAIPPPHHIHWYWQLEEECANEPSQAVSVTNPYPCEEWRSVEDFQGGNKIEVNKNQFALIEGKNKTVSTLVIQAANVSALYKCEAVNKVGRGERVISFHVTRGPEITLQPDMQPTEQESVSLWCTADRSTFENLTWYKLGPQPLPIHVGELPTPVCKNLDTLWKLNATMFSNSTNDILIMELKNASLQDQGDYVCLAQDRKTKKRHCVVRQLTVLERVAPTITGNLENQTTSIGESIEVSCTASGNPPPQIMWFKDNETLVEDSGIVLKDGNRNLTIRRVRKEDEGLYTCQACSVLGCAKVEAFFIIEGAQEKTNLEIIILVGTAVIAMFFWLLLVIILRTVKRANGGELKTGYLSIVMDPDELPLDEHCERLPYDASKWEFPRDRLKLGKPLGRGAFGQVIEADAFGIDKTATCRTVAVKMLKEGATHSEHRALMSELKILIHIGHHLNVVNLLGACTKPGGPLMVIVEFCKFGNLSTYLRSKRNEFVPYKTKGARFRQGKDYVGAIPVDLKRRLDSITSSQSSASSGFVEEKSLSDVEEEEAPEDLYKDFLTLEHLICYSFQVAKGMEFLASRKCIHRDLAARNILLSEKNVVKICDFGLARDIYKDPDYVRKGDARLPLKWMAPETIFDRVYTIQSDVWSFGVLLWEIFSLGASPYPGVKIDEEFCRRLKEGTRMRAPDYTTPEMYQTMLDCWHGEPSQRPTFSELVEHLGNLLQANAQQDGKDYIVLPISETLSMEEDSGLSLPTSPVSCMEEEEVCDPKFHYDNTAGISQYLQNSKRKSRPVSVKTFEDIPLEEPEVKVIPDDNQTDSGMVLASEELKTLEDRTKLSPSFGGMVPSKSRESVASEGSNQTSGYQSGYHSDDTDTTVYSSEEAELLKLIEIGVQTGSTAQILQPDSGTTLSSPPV

## CN(C)C(=O)c1cc2cnc(Nc3ccc(NC(=O)C4(C(=O)Nc5ccc(F)cc5)CC4)cc3)nc2n1C1CCCC1
T47D [1]
  Activity: 85%
NCI-H460 [2]
  pIC50: 6.44
A549 [3]
  inhibition of growth at 1 µM: 86.6%
T47D [4]
  Activity: Dose-dependent effect
[5]
  inhibition: 29%
[6]
  inhibition: 7%
T47D [7]
  Activity: Active
NCI-H460 [8]
  inhibition of growth at 10 µM: 102%
T47D [9]
  Activity: 1.39%
T47D [10]
  Activity: 4.98%
[11]
  inhibition: 85%
NCI-H460 [12]
  inhibition of growth at 1 µM: 79.9%
T47D [13]
  Activity: 0.65%
A549 [14]
  inhibition of growth at 10 µM: 102%
T47D [15]
  Activity: 2.01%
T47D [16]
  Activity: 93.1%
HeLa
  inhibition of growth at 10 µM: 73.7%
NCI-H1299 [17]
  pIC50: 6.66
T47D [18]
  inhibition: Active
T47D [19]
  Activity: 0.52%
SiHa [20]
  inhibition of growth at 10 µM: 98%
[21]
  pIC50: < 5.00
T47D [22]
  Activity: 7.45%
T47D [23]
  inhibition of growth at 10 µM: 105%
[24]
  inhibition: 73%
[25]
  inhibition: 6%
[26]
  inhibition: 65%
[27]
  inhibition: 81%
NCI-H1299 [28]
  inhibition of growth at 1 µM: 93.3%
[29]
  inhibition: 102%
T47D [30]
  Activity: Active
OVCAR-5
  inhibition of growth at 1 µM: 65.4%
T47D [31]
  Activity: 3.16%
[32]
  inhibition: 98%
CDK9/cyclin T1
  pIC50: 7.92
SiHa [33]
  inhibition of growth at 1 µM: 36.5%
[34]
  inhibition: 86%
